In the library only some 2.2% were active in any assay of this set; here they are far more common.
PvdQ acylase: P. aeruginosa PvdQ acylase inhibitors, primary screen, biochemical, fluorescence, plate reader and imaging, single point | PvdQ acylase [Pseudomonas aeruginosa LESB58] | hit rate 0.063% among 340,000 | inhibition, % at 10 µM | purified PvdQ acylase | AID 488965, 2010; in the data active = inhibition above about 30%, passing the limit was not always enough
PDI inh: inhibitors of human PDI, primary screen, biochemical, turbidity, single point, plate reader. Protein disulfide-isomerase (Homo sapiens), P07237. hit rate 0.052% among 350,000. PDI insulin aggregation turbidity, A650, 90 min. inhibition, % at 10 µM;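 active = mean inhibition across replicates of 30% or more, whatever share of single replicates reach that level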
HIV Env fusion: inhibitors of HIV-1 Env-driven cell-cell fusion, primary screen, HeLa-JRFL effector, CEM21 target cells, luciferase; inhibition, % at 12.3 µM; hit rate 1.1% among 360,000; AID 651610, 2012;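 active = mean replicate inhibition score of at least 50 and every replicate individually at or above 50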
FN deposit inh: inhibitors of fibronectin matrix deposition, primary screen, AH1F cells, Alexa488-fibronectin fluorescence, plate reader; hit rate 0.086% among 350,000; AH1F fibroblasts, overnight; inhibition, % at 12.6 µM;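 active = mean inhibition across replicates of 30% or more, regardless of how many single replicates reach that level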
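Material: AH1F fibroblast monolayer depositing Alexa488-labelled fibronectin into matrix | Input: 10000 AH1F cells/well | Medium: DMEM plus 2% serum, read in PBS | Reagent: Alexa488-fibronectin, 24 nM final in well | Compound dosing: One dose per compound, pinned | Schedule: 1 h adhesion, overnight exposure | Measured by: Fluorescence at 485 nm excitation, 525 nm emission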
ERp5 block: inhibitors of ERp5-driven insulin aggregation, primary screen, biochemical, turbidity, absorbance 650 nm, single point; Protein disulfide-isomerase A6 (Homo sapiens), Q15084; 90 min; inhibition, % at 9.99 µM; hit rate 0.05% among 350,000;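 active = mean replicate inhibition above about 25%, with every replicate also reaching it, limit read from the data, passing the limit was not always enough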
Target sequence (Q15084 whole entry, looked up): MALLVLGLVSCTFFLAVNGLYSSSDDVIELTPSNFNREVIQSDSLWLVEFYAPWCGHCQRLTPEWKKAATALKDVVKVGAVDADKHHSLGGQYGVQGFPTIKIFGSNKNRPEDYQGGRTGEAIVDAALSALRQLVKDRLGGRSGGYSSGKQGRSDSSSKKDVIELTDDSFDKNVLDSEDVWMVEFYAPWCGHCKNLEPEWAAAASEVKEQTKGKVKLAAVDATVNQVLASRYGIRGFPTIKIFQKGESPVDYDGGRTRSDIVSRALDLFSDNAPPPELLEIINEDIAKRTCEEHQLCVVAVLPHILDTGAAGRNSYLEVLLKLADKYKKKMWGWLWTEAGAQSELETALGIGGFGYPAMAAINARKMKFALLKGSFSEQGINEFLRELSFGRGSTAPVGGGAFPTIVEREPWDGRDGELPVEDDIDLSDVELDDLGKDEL
Ecoli rRNA inh: reduced GFP signal of wild-type E. coli, primary screen, bacterial rRNA inhibitor project, GFP/RFP fluorescence, OD600, single point; E. coli WT GFP vs humanized-ribosome RFP mutants, 24 h; stronger effect = lower value; DMSO median 0, no signal -100; GFP signal change (wild-type ribosome), % (concentration not given with the values); hit rate 1.6% among 350,000;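 active = significant combined selectivity score with lowered wild-type GFP, culture density cut under 30%, mutant RFP and density less affected; inactive = any of these conditions unmet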
A number is an active result; - = inactive; . = not tested or not shown.

SMILES | PvdQ acylase | PDI inh | HIV Env fusion | FN deposit inh | ERp5 block | Ecoli rRNA inh
S=c1[nH]nc(-c2ccc3ccccc3n2)n1-c1ccc(Cl)cc1 | - | - | - | - | . | .
CC(C)NC(=O)N(C)C[C@H]1Oc2ccc(N(C)C)cc2CC(=O)N([C@@H](C)CO)C[C@H]1C | . | . | - | . | - | -
N#CC(C#N)=C1C=CC=CN1/C(=C\c1ccco1)C(=O)c1ccc(Cl)cc1 | - | - | - | 36.4 | - | -
Cc1cc(Cl)ccc1OCC(=O)N1CCCCC1 | - | - | . | . | . | .
Fc1ccc(-c2nnc(CN3CCN(c4ncc(C(F)(F)F)cc4Cl)CC3)o2)cc1 | - | - | 68 | - | . | .
CCOC1=C2[C@@H](CN(S(=O)(=O)c3ccccc3C)[C@H]2c2ccc(Cl)cc2)[C@H]2C(=O)N(c3ccccc3)C(=O)[C@H]2C1 | . | . | - | - | - | -
Cc1nn(Cc2cccc(C(=O)Nc3ccn(Cc4c(F)c(F)cc(F)c4F)n3)c2)c(C)c1[N+](=O)[O-] | - | - | 56.3 | - | . | .
CNC[C@@H]1Oc2c(NC(=O)NC(C)C)cccc2C(=O)N([C@@H](C)CO)C[C@H]1C | . | . | . | . | - | -
O=C(CSc1cccc2cccnc12)N/N=C/c1ccc(O)cc1 | - | - | - | - | - | -14.5
O=C(CN1CCC(n2nnc3cc(F)ccc32)CC1)N1CCc2ccccc2C1 | - | - | . | . | - | -23
CC(=O)Nc1ccc(NC(=O)CN(c2ccc(C34CC5CC(CC(C5)C3)C4)cc2)S(C)(=O)=O)cc1 | - | - | 92.9 | - | . | .
Cc1cccc(CCNS(=O)(=O)c2ccc3c(c2)NC(=O)CS3)c1 | - | - | - | - | - | -35
Cc1cccc(C(=O)Nc2cccc(C(=O)Nc3cc(C)ccn3)c2)c1 | - | - | . | . | . | .
C[C@@H]1CCCCO[C@H](CN(C)Cc2ccc3c(c2)OCO3)[C@H](C)CN([C@@H](C)CO)C(=O)c2cc(NC(=O)Nc3cccc4ccccc34)ccc2O1 | . | . | - | . | . | -
CCN1C(=O)[C@H]2[C@H]3CN=C(SCc4ccc(C#N)cc4)N3[C@@](Cc3ccccc3)(C(=O)OC)[C@H]2C1=O | - | - | - | - | - | -
CCCC(=O)N1CC2(C1)CN(C(=O)COC)[C@H](CO)c1c2c2ccc(OC)cc2n1C | . | . | . | . | . | -
O=C(NC12CC3CC(CC(C3)C1)C2)N1CCN(c2ncccn2)CC1 | - | - | - | - | - | -20.7
CC1CCN(C(=S)NC(=O)c2cccs2)CC1 | - | - | - | - | - | -21.9
C/C=C/c1ccc2c(c1)O[C@H](CN(C)Cc1cncnc1)[C@H](C)CN([C@@H](C)CO)S2(=O)=O | . | . | - | - | 28.7 | -
COc1ccccc1/C=C/CN1CCCC(CCC(=O)NCc2ccc(F)c(F)c2)C1 (configuration not stated) | - | - | 63 | - | - | -
Clc1ccccc1N=C1NN=C(c2cccs2)CS1 | - | - | - | - | - | -31.8
CC(=O)NC(Cc1ccc(F)c(F)c1)C(=O)NC1CCN(c2c(Cc3ccccc3)c(C)nc3ncnn23)CC1 (configuration not stated) | - | - | - | . | - | -
COc1ccccc1N(CN1C(=O)c2ccccc2C1=O)C(=O)c1cccc(C)c1 | - | - | - | - | - | -29.8
COc1ccc(Cn2c(-c3ccc(Br)cc3)c[n+]3ccccc23)cc1 | - | - | - | - | - | -30.4
COc1ccc(S(=O)(=O)N[C@H]2CC[C@H](CC(=O)NCCc3ccncc3)O[C@H]2CO)cc1 | . | . | - | . | - | -
SMILES | PvdQ acylase | PDI inh | HIV Env fusion | FN deposit inh | ERp5 block | Ecoli rRNA inh
CC(=O)N1CC2(C1)[C@H](c1ccc(-c3ccccc3C)cc1)[C@@H](CO)N2C(C)=O | . | . | . | . | . | -
CC1CCCC(C)N1CCCNC(=O)c1nn(C)c2c1CSc1ccccc1-2 (configuration not stated) | - | - | 80 | - | - | -
COC(=O)/C=C/c1cccc([C@H]2[C@@H]3C=CC[C@@H](C)[C@@H]3C(=O)N2Cc2ccccc2)c1 | - | - | - | . | - | -19.0
Cc1ccc(S(=O)(=O)NNC(=S)Nc2ccc(Cl)cc2)cc1 | - | - | - | - | - | -27.7
C[C@H]1CN(C)C(=O)c2cc(N)ccc2O[C@H]1CN(C)C | . | . | . | - | . | -
Cc1cccc(C)c1N(CC(O)Cn1c2ccccc2c2ccccc21)S(C)(=O)=O (configuration not stated) | - | - | 83.8 | - | . | .
COc1cc2c(cc1OC)CN(CCC(C)c1ccc(Cl)cc1)CC2 (configuration not stated) | - | - | - | - | - | -33
O=C(c1ccccc1)N1CCN(c2ncnc3sc4c(c23)CCC4)CC1 | - | - | 87 | - | . | .
Cc1ccc(S(=O)(=O)Nc2ccccc2C(O)c2ccccc2)cc1 (configuration not stated) | - | - | - | - | - | -
CCCNC(=O)N1CC2(CCN(S(=O)(=O)CC)CC2)c2c(n(C)c3cc(OC)ccc23)[C@@H]1CO | . | . | . | . | . | -
Cc1onc(-c2c(F)cccc2Cl)c1C(=O)NNC(=O)C1CCN(Cc2ccccc2)CC1 | - | - | - | - | - | -
CC1(C)CC(c2nc(-c3ccc([N+](=O)[O-])cc3)cs2)CCO1 (configuration not stated) | - | - | - | - | - | -41.6
CC(=O)OC1CC(c2cc(C(C)(C)C)c(O)c(C(C)(C)C)c2)=NO1 (configuration not stated) | - | - | - | - | - | -21.0
C[C@H]1CN([C@@H](C)CO)C(=O)c2cc(NS(=O)(=O)c3ccccc3)ccc2O[C@@H]1CN(C)Cc1ccncc1 | . | . | . | - | - | -
C[C@H](NC(=O)C[C@H]1CC[C@H](NC(=O)C2CC2)[C@@H](CO)O1)c1ccccc1 | . | . | - | - | - | -
COc1ccc(Nc2nc(N)c([N+](=O)[O-])c(N3CCN(C)CC3)n2)cc1 | - | - | - | - | - | -
O=C(COc1cc2oc(=O)c3c(c2cc1Cl)CCC3)NCC1CCC(C(=O)O)CC1 (configuration not stated) | - | - | - | - | - | -
Cn1c(=O)n2n(c1=O)[C@H](C1CC1)C=C1CN3[C@@H]([C@H](Cc4ccccc4)OC(=O)[C@@H]3Cc3ccccc3)[C@@H]12 | . | . | - | . | - | .
CCOc1ccc(C(C)=O)cc1CSc1nnnn1-c1ccc(O)cc1 | - | - | - | - | - | -
COc1ccc(NC(=O)Nc2ccc3c(c2)N(C)C(=O)CS3)cc1OC | - | - | - | - | - | -

Bioassay records deposited in PubChem by Broad Institute.
